Only some compounds are listed: those with a hit (about 3.1% of all), similar ones and a draw of the others.
KCNK3 block = human KCNK3 channel inhibition, primary screen; AID 602410; 340,000 tested, 0.84% active; B-score at 10 µM; CHO-KCNK3 thallium flux, FluxOR fluorescence; hits give low values;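 active means B-score under library mean minus 4 SD, starting fluorescence ratio at most library mean plus 5 SD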;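 further: more negative B-score means stronger inhibition of thallium flux through KCNK3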
KCNQ1 inh = inhibitors of human KCNQ1 potassium channel | CHO-K1 KCNQ1, FluxOR thallium flux fluorescence; hits give high values | P51787 | 310,000 tested, 1.3% active | B-score at 10 µM;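 active means compounds whose thallium flux B-score, printed positive for inhibition, exceeds three library SD while starting fluorescence stays within three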;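 further: channel opened by potassium depolarization with thallium stimulus after 20 min compound exposure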
hERG protect = hERG (human) protection from proarrhythmic block | Q12809 | CHO-hERG, FluxOR thallium flux, dofetilide IC70 present | activation (rescue from dofetilide block), less the hit threshold, % at 10 µM | 310,000 tested, 0.51% active | AID 1511;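 active means activation above the mean of controls blocked by dofetilide plus 5 SD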;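 further: thallium influx through hERG after potassium depolarization seen as dye fluorescence rise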
KCNK9 block = inhibitors of human KCNK9 two-pore domain potassium channel | Q9NPC2 | HEK293 KCNK9, FluxOR thallium flux fluorescence; hits give low values | B-score at 10 µM | 310,000 tested, 1.2% active;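 active means ratio B-score over 3 SD below the library mean, with starting fluorescence within 5 SD of its mean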;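 further: negative B-score means less thallium flux so channel inhibition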
KCNQ1 pot = human KCNQ1 channel potentiation or activation; AID 2648; CHO-K1 KCNQ1, thallium flux FluxOR fluorescence; hits give high values; 310,000 tested, 0.35% active; B-score at 10 µM;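 active means fluorescence ratio B-score, a plate-corrected score, at least three library SD, with initial intensity B-score within 5 SD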
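Schedule – 37 °C overnight plating, 90-min dark dye load, 20-min compound pretreatment · System – stable KCNQ1 CHO-K1 line · Probe or stimulus – thallium- and potassium-containing depolarizing buffer · Measured by – kinetic FluxOR fluorescence, 10 s baseline plus 110 s post-stimulus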
KCNQ1 inh valid = reconfirmed blocker of the human KCNQ1 potassium channel; KCNQ1 cell line, FluxOR thallium flux fluorescence; inhibition, % at 10 µM; shares compounds with KCNQ1 inh; 1,600 tested, 93% active;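 active means primary screen active, with duplicate mean exceeding buffer control mean plus 3 SD of buffer wells, cut at about 28% in these data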
CHO Tl flux = KCNQ1 inhibitor counter-screen hit in parental CHO cells | AID 588366 | fluorescence ratio (Tl flux) at 10 µM | parental CHO-K1, FluxOR thallium flux fluorescence ratio; hits give low values; zero means no signal rise above baseline | shares compounds with KCNQ1 inh | 1,600 tested, 21% active;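 active means mean of duplicate thallium-flux fluorescence ratios in parental host cells more than 5 SD below the buffer control mean, cut at about 0.38 in these data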;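 further: ratio is peak minus minimum fluorescence divided by baseline fluorescence; actives read low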
KCNQ1 ephys val = human KCNQ1 inhibition validated by electrophysiology; AID 624120; 490 tested, 20% active; KCNQ1-CHO cells, automated patch clamp current; calls only at 10 µM; shares compounds with KCNQ1 inh;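 active means KCNQ1 current drop exceeding 3 SD of negative control wells, seen in both duplicate runs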;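 further: steady state current during a 2 s step from -80 to +40 mV; negative values mean current inhibition and positive values mean potentiation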
KCNQ2 spec = KCNQ1 inhibitor that also blocks rat KCNQ2 channel; shares compounds with KCNQ1 inh; KCNQ2 cells, FluxOR thallium flux fluorescence; inhibition, % at 10 µM; 1,600 tested, 71% active; AID 651746;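 active means mean percent inhibition of the KCNQ2 thallium signal more than 5 SD above the buffer-only control wells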;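 further: KCNQ2 expressed in CHO cells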
Target sequence (O88943 whole entry, looked up): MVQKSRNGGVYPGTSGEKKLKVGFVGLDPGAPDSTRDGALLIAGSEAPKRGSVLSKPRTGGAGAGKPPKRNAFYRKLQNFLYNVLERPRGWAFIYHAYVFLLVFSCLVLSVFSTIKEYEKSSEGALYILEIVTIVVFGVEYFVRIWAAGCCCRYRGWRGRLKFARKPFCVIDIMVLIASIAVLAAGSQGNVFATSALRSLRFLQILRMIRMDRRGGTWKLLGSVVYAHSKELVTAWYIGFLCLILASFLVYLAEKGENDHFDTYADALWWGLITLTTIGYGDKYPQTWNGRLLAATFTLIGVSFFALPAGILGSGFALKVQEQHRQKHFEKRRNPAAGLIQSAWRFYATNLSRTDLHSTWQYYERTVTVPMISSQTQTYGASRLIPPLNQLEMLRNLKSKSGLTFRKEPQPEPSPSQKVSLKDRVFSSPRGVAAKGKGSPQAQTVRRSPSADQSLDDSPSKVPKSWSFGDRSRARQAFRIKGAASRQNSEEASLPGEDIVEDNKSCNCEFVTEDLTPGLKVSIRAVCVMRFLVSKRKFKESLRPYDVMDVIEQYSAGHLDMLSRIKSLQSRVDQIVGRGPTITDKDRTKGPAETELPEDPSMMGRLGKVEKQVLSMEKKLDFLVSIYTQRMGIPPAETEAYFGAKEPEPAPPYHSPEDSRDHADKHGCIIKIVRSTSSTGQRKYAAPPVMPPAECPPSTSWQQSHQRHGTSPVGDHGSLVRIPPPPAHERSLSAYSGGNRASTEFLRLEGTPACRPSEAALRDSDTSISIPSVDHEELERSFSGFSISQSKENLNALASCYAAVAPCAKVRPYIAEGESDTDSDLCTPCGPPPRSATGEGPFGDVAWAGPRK
KCNQ1 KCNE1 spec = human KCNQ1/KCNE1 inhibition in KCNQ1 specificity screen; shares compounds with KCNQ1 inh; KCNQ1/KCNE1 cells, FluxOR thallium flux fluorescence; inhibition, % at 10 µM; 1,600 tested, 77% active; AID 652147;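 active means mean percent inhibition of duplicate wells above the buffer-only control mean plus 3 SD of those controls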
Hits are given with their value.

Results for Cc1c(C(=O)Nc2c(F)cccc2F)sc2ncnc(N3CCN(c4ccccc4)CC3)c12 ?
KCNK3 block: inactive; KCNQ1 inh: 7; hERG protect: inactive; KCNK9 block: inactive; KCNQ1 pot: inactive; KCNQ1 inh valid: 64; CHO Tl flux: inactive; KCNQ2 spec: 104%; KCNQ1 KCNE1 spec: 88%

What do the screens show for `CC1CN(Cc2ccco2)C(=S)NC1=O` (centres undefined)?
KCNK3 block: inactive

What do the screens show for `Cc1ccc(S(=O)(=O)c2c(N)n(Cc3ccco3)c3nc4ccccc4nc23)cc1`?
KCNK3 block: inactive; KCNQ1 inh: 7; hERG protect: inactive; KCNK9 block: inactive; KCNQ1 pot: inactive; KCNQ1 inh valid: 99; CHO Tl flux: 0.38; KCNQ2 spec: 74%; KCNQ1 KCNE1 spec: 166%

What do the screens show for `COc1ccc(NS(=O)(=O)c2ccc(-c3coc(C)n3)cc2)cc1OC`?
KCNK3 block: inactive; KCNQ1 inh: 8; hERG protect: inactive; KCNK9 block: inactive; KCNQ1 pot: inactive; KCNQ1 inh valid: 124; CHO Tl flux: inactive; KCNQ1 ephys val: inactive; KCNQ2 spec: 84%; KCNQ1 KCNE1 spec: 36%

How did O=C(CSc1ccc2ccccc2c1)Nc1ccncc1 do in these assays?
KCNK3 block: inactive; KCNQ1 inh: 7; hERG protect: inactive; KCNK9 block: inactive; KCNQ1 pot: inactive; KCNQ1 inh valid: 90; CHO Tl flux: inactive; KCNQ1 ephys val: inactive; KCNQ2 spec: 75%; KCNQ1 KCNE1 spec: inactive

Results for CC(C)C1N=C(c2ccc3c(c2)OCO3)CC(c2ccccc2O)N1 (centres undefined) ?
KCNK3 block: inactive; KCNQ1 inh: inactive; hERG protect: inactive; KCNK9 block: inactive; KCNQ1 pot: inactive

How did CCc1oc2ccccc2c1C(=O)c1cc(Br)c(O)c(Br)c1 do in these assays?
KCNK3 block: inactive; KCNQ1 inh: 9; hERG protect: inactive; KCNK9 block: inactive; KCNQ1 pot: inactive; KCNQ1 inh valid: 77; CHO Tl flux: inactive; KCNQ2 spec: inactive; KCNQ1 KCNE1 spec: 43%

Results for COc1cccc(N2CCN(c3ncnc4c3[nH]c3ccccc34)CC2C)c1 (centres undefined) ?
KCNQ1 inh: 12; hERG protect: inactive; KCNK9 block: inactive; KCNQ1 pot: inactive; KCNQ1 inh valid: 142.5; CHO Tl flux: 0.317; KCNQ2 spec: 123.7%; KCNQ1 KCNE1 spec: active

What do the screens show for `OC1(c2cccc(C(F)(F)F)c2)CCN(c2ncnc3c2[nH]c2ccccc23)CC1`?
KCNK3 block: inactive; KCNQ1 inh: 7; hERG protect: inactive; KCNK9 block: inactive; KCNQ1 pot: inactive; KCNQ1 inh valid: 133.5; CHO Tl flux: 0.369; KCNQ2 spec: 118.7%; KCNQ1 KCNE1 spec: 146.5%

What do the screens show for `Cc1ccc(O)c(-c2cc(C(F)(F)C(F)F)[nH]n2)c1`?
KCNK3 block: inactive; KCNQ1 inh: 6; hERG protect: inactive; KCNK9 block: inactive; KCNQ1 pot: inactive; KCNQ1 inh valid: 93.0; CHO Tl flux: inactive; KCNQ1 ephys val: active; KCNQ2 spec: 104.7%; KCNQ1 KCNE1 spec: 129.0%

How did CCOC(=O)C1CCN(C2=C(NS(=O)(=O)c3ccc(Cl)cc3)C(=O)c3ccccc3C2=O)CC1 do in these assays?
KCNK3 block: inactive; KCNQ1 inh: 6; hERG protect: inactive; KCNK9 block: inactive; KCNQ1 pot: inactive; KCNQ1 inh valid: 124; CHO Tl flux: 0.32; KCNQ2 spec: 135%; KCNQ1 KCNE1 spec: 182%

Results for CC1CCN(C(=O)Nc2ccc3nsnc3c2)CC1 ?
KCNK3 block: inactive; KCNQ1 inh: inactive; hERG protect: inactive; KCNK9 block: inactive; KCNQ1 pot: inactive

What do the screens show for `COc1cccc(NC(=O)CCC2CCN(C(=O)c3scnc3C)CC2)c1`?
KCNK3 block: inactive; KCNQ1 inh: inactive; hERG protect: inactive; KCNK9 block: inactive; KCNQ1 pot: inactive

What do the screens show for `Cc1ccc(CNS(=O)(=O)c2cc3c4c(c2)CCN4C(=O)CC3)cc1`?
KCNK3 block: inactive; KCNQ1 inh: inactive; hERG protect: inactive; KCNK9 block: inactive; KCNQ1 pot: inactive

How did Cc1cc(N2CCCC2=O)cc(C)c1S(=O)(=O)NCCOc1ccc(C(C)(C)C)cc1 do in these assays?
KCNK3 block: inactive; KCNQ1 inh: 10; hERG protect: inactive; KCNK9 block: inactive; KCNQ1 pot: inactive; KCNQ1 inh valid: 138; CHO Tl flux: inactive; KCNQ1 ephys val: inactive; KCNQ2 spec: 112%; KCNQ1 KCNE1 spec: 141%

How did NC1=NC[C@H](c2ccccc2)N1CCCCC1CCCCC1 do in these assays?
KCNK3 block: inactive; KCNQ1 inh: 9; hERG protect: inactive; KCNK9 block: inactive; KCNQ1 pot: inactive; KCNQ1 inh valid: 116; CHO Tl flux: inactive; KCNQ1 ephys val: active; KCNQ2 spec: 120%; KCNQ1 KCNE1 spec: 88%

What do the screens show for `CCN1C(=O)C(CC(=O)Nc2ccc(F)cc2)N(Cc2ccco2)C1=S` (centres undefined)?
KCNK3 block: inactive; KCNQ1 inh: inactive; hERG protect: inactive; KCNK9 block: inactive; KCNQ1 pot: inactive

What do the screens show for `CCOC(=O)c1c(-c2ccccc2)c[nH]c1C`?
KCNK3 block: inactive

What do the screens show for `CCSc1nsc(NC(=O)Nc2cccc(F)c2)n1`?
KCNK3 block: inactive; KCNQ1 inh: 8; hERG protect: inactive; KCNK9 block: inactive; KCNQ1 pot: inactive; KCNQ1 inh valid: 52.5; CHO Tl flux: inactive; KCNQ2 spec: inactive; KCNQ1 KCNE1 spec: inactive

What do the screens show for `CCC(=O)NC(c1ccc(Cl)cc1Cl)c1ccc2cccnc2c1O` (centres undefined)?
KCNK3 block: inactive; KCNQ1 inh: inactive; hERG protect: inactive; KCNK9 block: inactive; KCNQ1 pot: inactive

What do the screens show for `O=C1NC(=O)C(c2ccccc2)(c2ccc(Cl)cc2Cl)N1` (centres undefined)?
KCNK3 block: inactive

What do the screens show for `COc1cccc(COc2ccc3ccc(=O)oc3c2)c1`?
KCNK3 block: inactive; KCNQ1 inh: inactive; hERG protect: inactive; KCNK9 block: inactive; KCNQ1 pot: inactive

How did CN1c2ccccc2C(=O)NC1c1ccc(Cl)cc1 (centres undefined) do in these assays?
KCNK3 block: inactive; KCNQ1 inh: inactive; hERG protect: inactive; KCNK9 block: inactive; KCNQ1 pot: inactive

How did Cc1cccc(C)c1OCC(O)CN(Cc1ccccc1O)C1CCCCC1 (centres undefined) do in these assays?
KCNK3 block: inactive; KCNQ1 inh: 7; hERG protect: inactive; KCNK9 block: inactive; KCNQ1 pot: inactive; KCNQ1 inh valid: 94; CHO Tl flux: inactive; KCNQ1 ephys val: active; KCNQ2 spec: 114%; KCNQ1 KCNE1 spec: 55%

Screening data from PubChem BioAssay.
